Laboratory results as given in ChEMBL document CHEMBL1152985, “Contributions of the combined effects of topoisomerase mutations toward fluoroquinolone resistance in Escherichia coli” (2007).

Legend:
[1] = tested on: Escherichia coli; experiment: Antibacterial activity against Escherichia coli 1596 containing parC K84 mutant assessed as decrease in MIC by Etest relative to MIC for Escherichia coli 1608 containing gyrA mutant; format: functional
Method in brief: (§1)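 Defined isogenic E. coli strains in a C600 background (parent 1609); mutations introduced by λ Red recombineering with temperature-sensitive pSIM5, overnight recovery after electroporation, plasmid cured at 37°C. Fluoroquinolone MICs were read by Etest per the manufacturer's instructions. MICs above the Etest limit were measured by broth macrodilution per CLSI guidelines. Results are expressed as fold change in MIC relative to the comparator strain.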

[2] = tested on: Escherichia coli; experiment: Antibacterial activity against Escherichia coli 1608 containing gyrA L83, Y87 mutants assessed as increase in MIC by Etest relative to MIC for wild type Escherichia coli 1609
[3] = tested on: Escherichia coli; experiment: Antibacterial activity against Escherichia coli SKM18 containing gyrA L83, Y87 and parC I80, G84 mutants assessed as increase in MIC by Etest relative to MIC for Escherichia coli SKM9 containing gyrA L83, Y87 and parC L80 mutants
[4] = tested on: Escherichia coli; experiment: Antibacterial activity against Escherichia coli SKM9 containing gyrA L83, Y87 and parC L80 mutants assessed as increase in MIC by Etest relative to MIC for Escherichia coli 1596 containing gyrA L83 and parC L80 mutants
[5] = tested on: Escherichia coli; experiment: Antibacterial activity against Escherichia coli 1596 containing gyrA L83 and parC I80, G84 mutants assessed as increase in MIC by Etest relative to MIC for Escherichia coli 1608 containing gyrA mutant; format: functional; method in brief: as §1
[6] = tested on: Escherichia coli; experiment: Antibacterial activity against Escherichia coli 1608 containing gyrA L83 mutant assessed as increase in MIC by Etest relative to MIC for wild type Escherichia coli 1609; format: functional; method in brief: as §1

Compound | MIC [1] [µg/mL] | Ratio [2] | Ratio [3] | Ratio [4] | Ratio [5] | Ratio [6]
Cc1c(F)c(N2CCNC(C)C2)cc2c1c(=O)c(C(=O)O)cn2C1CC1 (configuration not stated) [GREPAFLOXACIN] | 0.014 |  |  |  |  | 
COc1c(N2CCNC(C)C2)c(F)cc2c(=O)c(C(=O)O)cn(C3CC3)c12 (configuration not stated) [GATIFLOXACIN] |  | 5 | 2 | 9 | 1 | 
CO/N=C1\CN(c2nc3c(cc2F)c(=O)c(C(=O)O)cn3C2CC2)CC1CN (configuration not stated) [GEMIFLOXACIN] | 0.007 | 5 |  | 9 | 1 | 
COc1c(N2C[C@@H]3CCCN[C@@H]3C2)c(F)cc2c(=O)c(C(=O)O)cn(C3CC3)c12 [MOXIFLOXACIN] | 0.028 | 5 | 10 | 9 | 1 | 1
C[C@H]1COc2c(N3CCN(C)CC3)c(F)cc3c(=O)c(C(=O)O)cn1c23.C[C@H]1COc2c(N3CCN(C)CC3)c(F)cc3c(=O)c(C(=O)O)cn1c23.O [LEVOFLOXACIN] |  | 5 |  | 9 | 1 | 
C[C@@H]1CN(c2c(F)c(N)c3c(=O)c(C(=O)O)cn(C4CC4)c3c2F)C[C@H](C)N1 [SPARFLOXACIN] | 0.008 |  |  |  |  | 
CCn1cc(C(=O)O)c(=O)c2cc(F)c(N3CCNCC3)cc21 [NORFLOXACIN] |  | 5 |  | 9 | 5 | 
